Reference: ChEMBL document CHEMBL5724801, “EUbOPEN Chemogenomics Library - Multiplex” (2024)
Several values for one entry are separate records, joined by “and”; a condition that tells them apart may be missing. Equal values may be shown once.

System: HEK-293T
Experiment: Multiplex assay against HEK293T
Format: toxicity, cell-based
Conditions: human
How it was run: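 Phenotypes for tubulin, mitochondrial mass and membrane permeability are expressed as per cents of healthy-nucleus cells. Cells were stained live at seeding with Hoechst33342, BioTracker Green Microtubule Cytoskeleton Dye, MitoTracker Red and Annexin V Alexa Fluor 680, then imaged after compound addition on a CQ1 microscope at 37°C and 5% CO2. Machine-learning gating in CellPathfinder separated Hoechst high-intensity objects from normal cells, divided normal cells by nuclear state (healthy, pyknosed, fragmented) and divided pyknosed cells into mitotic or apoptotic.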

[1] = 12 h, 1 µM, compound concentration 1 uM
[2] = 12 h, 10 µM, compound concentration 10 uM
[3] = 24 h, 1 µM, compound concentration 1 uM
[4] = 24 h, 10 µM, compound concentration 10 uM
[5] = 48 h, 1 µM, compound concentration 1 uM
[6] = 48 h, 10 µM, compound concentration 10 uM

## S=C(NCCCc1c[nH]cn1)NCCCN(Cc1ccc(Cl)c(Cl)c1)c1ccc(Br)cn1
[1]
  Population Apoptotic (%): 39% and 53%
  Population Fragmented Nuclei (%): 8% and 5%
  Population Healthy Nuclei (%): 78% and 79%
  Population Hoechst High Intensity Objects (%): 17% and 6%
  Population Membrane Permeable-Phenotype (%): 0%
  Population Mitochondria Different-Phenotype (%): 50% and 58%
  Population Mitotic Cells (%): 60% and 46%
  Population Normal (%): 82% and 93%
  Population Pyknosed Nuclei (%): 13% and 14%
  Population Tubulin-Different-Phenotype (%): 36% and 35%
  Total Cell Count: 378 and 294
[2]
  Population Apoptotic (%): 90% and 77%
  Population Fragmented Nuclei (%): 4% and 8%
  Population Healthy Nuclei (%): 57% and 71%
  Population Hoechst High Intensity Objects (%): 33% and 19%
  Population Membrane Permeable-Phenotype (%): 0%
  Population Mitochondria Different-Phenotype (%): 77% and 84%
  Population Mitotic Cells (%): 9% and 22%
  Population Normal (%): 66% and 80%
  Population Pyknosed Nuclei (%): 38% and 19%
  Population Tubulin-Different-Phenotype (%): 78%
  Total Cell Count: 242 and 229
[3]
  Population Apoptotic (%): 39% and 41%
  Population Fragmented Nuclei (%): 10% and 9%
  Population Healthy Nuclei (%): 73% and 81%
  Population Hoechst High Intensity Objects (%): 22% and 13%
  Population Membrane Permeable-Phenotype (%): 0%
  Population Mitochondria Different-Phenotype (%): 45% and 48%
  Population Mitotic Cells (%): 60% and 58%
  Population Normal (%): 77% and 86%
  Population Pyknosed Nuclei (%): 16% and 9%
  Population Tubulin-Different-Phenotype (%): 32%
  Total Cell Count: 326 and 301
[4]
  Population Apoptotic (%): 85% and 82%
  Population Fragmented Nuclei (%): 11% and 16%
  Population Healthy Nuclei (%): 49% and 59%
  Population Hoechst High Intensity Objects (%): 48% and 39%
  Population Membrane Permeable-Phenotype (%): 1% and 0%
  Population Mitochondria Different-Phenotype (%): 75% and 82%
  Population Mitotic Cells (%): 14% and 17%
  Population Normal (%): 51% and 61%
  Population Pyknosed Nuclei (%): 39% and 23%
  Population Tubulin-Different-Phenotype (%): 78%
  Total Cell Count: 237 and 200
[5]
  Population Apoptotic (%): 47% and 36%
  Population Fragmented Nuclei (%): 14% and 17%
  Population Healthy Nuclei (%): 65% and 73%
  Population Hoechst High Intensity Objects (%): 36% and 27%
  Population Membrane Permeable-Phenotype (%): 3% and 0%
  Population Mitochondria Different-Phenotype (%): 38% and 32%
  Population Mitotic Cells (%): 52% and 63%
  Population Normal (%): 63% and 72%
  Population Pyknosed Nuclei (%): 19% and 9%
  Population Tubulin-Different-Phenotype (%): 29% and 19%
  Total Cell Count: 307 and 277
[6]
  Population Apoptotic (%): 84% and 75%
  Population Fragmented Nuclei (%): 23% and 21%
  Population Healthy Nuclei (%): 23%
  Population Hoechst High Intensity Objects (%): 75% and 67%
  Population Membrane Permeable-Phenotype (%): 0%
  Population Mitochondria Different-Phenotype (%): 86% and 80%
  Population Mitotic Cells (%): 15% and 25%
  Population Normal (%): 24% and 32%
  Population Pyknosed Nuclei (%): 52% and 55%
  Population Tubulin-Different-Phenotype (%): 53% and 40%
  Total Cell Count: 256 and 203

## CN1CCC(C(=O)c2cccc(NC(=O)c3c(F)cc(F)cc3F)n2)CC1
[1]
  Population Apoptotic (%): 32% and 52%
  Population Fragmented Nuclei (%): 5%
  Population Healthy Nuclei (%): 82%
  Population Hoechst High Intensity Objects (%): 8% and 7%
  Population Membrane Permeable-Phenotype (%): 0%
  Population Mitochondria Different-Phenotype (%): 51% and 59%
  Population Mitotic Cells (%): 67% and 47%
  Population Normal (%): 91% and 92%
  Population Pyknosed Nuclei (%): 11% and 12%
  Population Tubulin-Different-Phenotype (%): 31% and 20%
  Total Cell Count: 396 and 352
[2]
  Population Apoptotic (%): 52% and 53%
  Population Fragmented Nuclei (%): 6%
  Population Healthy Nuclei (%): 80%
  Population Hoechst High Intensity Objects (%): 8% and 10%
  Population Membrane Permeable-Phenotype (%): 1% and 0%
  Population Mitochondria Different-Phenotype (%): 55% and 77%
  Population Mitotic Cells (%): 47% and 46%
  Population Normal (%): 91% and 89%
  Population Pyknosed Nuclei (%): 12% and 13%
  Population Tubulin-Different-Phenotype (%): 50%
  Total Cell Count: 445 and 401
[3]
  Population Apoptotic (%): 26% and 42%
  Population Fragmented Nuclei (%): 11% and 8%
  Population Healthy Nuclei (%): 74% and 83%
  Population Hoechst High Intensity Objects (%): 4% and 3%
  Population Membrane Permeable-Phenotype (%): 0%
  Population Mitochondria Different-Phenotype (%): 30% and 39%
  Population Mitotic Cells (%): 73% and 57%
  Population Normal (%): 95% and 96%
  Population Pyknosed Nuclei (%): 13% and 7%
  Population Tubulin-Different-Phenotype (%): 20% and 17%
  Total Cell Count: 504 and 478
[4]
  Population Apoptotic (%): 25% and 52%
  Population Fragmented Nuclei (%): 10% and 8%
  Population Healthy Nuclei (%): 76% and 81%
  Population Hoechst High Intensity Objects (%): 6% and 8%
  Population Membrane Permeable-Phenotype (%): 0%
  Population Mitochondria Different-Phenotype (%): 48% and 64%
  Population Mitotic Cells (%): 75% and 47%
  Population Normal (%): 93% and 91%
  Population Pyknosed Nuclei (%): 13% and 9%
  Population Tubulin-Different-Phenotype (%): 41% and 34%
  Total Cell Count: 583 and 467
[5]
  Population Apoptotic (%): 22% and 34%
  Population Fragmented Nuclei (%): 11% and 9%
  Population Healthy Nuclei (%): 80% and 84%
  Population Hoechst High Intensity Objects (%): 3%
  Population Membrane Permeable-Phenotype (%): 1%
  Population Mitochondria Different-Phenotype (%): 19% and 24%
  Population Mitotic Cells (%): 77% and 65%
  Population Normal (%): 96%
  Population Pyknosed Nuclei (%): 7% and 5%
  Population Tubulin-Different-Phenotype (%): 12% and 10%
  Total Cell Count: 884 and 692
[6]
  Population Apoptotic (%): 30% and 28%
  Population Fragmented Nuclei (%): 13% and 10%
  Population Healthy Nuclei (%): 79% and 81%
  Population Hoechst High Intensity Objects (%): 4% and 7%
  Population Membrane Permeable-Phenotype (%): 0%
  Population Mitochondria Different-Phenotype (%): 35% and 42%
  Population Mitotic Cells (%): 69% and 71%
  Population Normal (%): 95% and 92%
  Population Pyknosed Nuclei (%): 7%
  Population Tubulin-Different-Phenotype (%): 23% and 25%
  Total Cell Count: 803 and 671

## CSc1ccccc1N1CCN(CCCCCC(=O)NC2CCCc3ccccc32)CC1.Cl (stereo not drawn)
[1]
  Population Apoptotic (%): 45%
  Population Fragmented Nuclei (%): 6%
  Population Healthy Nuclei (%): 74%
  Population Hoechst High Intensity Objects (%): 8% and 12%
  Population Membrane Permeable-Phenotype (%): 0%
  Population Mitochondria Different-Phenotype (%): 68% and 75%
  Population Mitotic Cells (%): 54%
  Population Normal (%): 91% and 87%
  Population Pyknosed Nuclei (%): 18% and 19%
  Population Tubulin-Different-Phenotype (%): 59% and 43%
  Total Cell Count: 391 and 322
[2]
  Population Apoptotic (%): 80% and 79%
  Population Fragmented Nuclei (%): 8% and 5%
  Population Healthy Nuclei (%): 68% and 74%
  Population Hoechst High Intensity Objects (%): 15% and 16%
  Population Membrane Permeable-Phenotype (%): 0%
  Population Mitochondria Different-Phenotype (%): 97%
  Population Mitotic Cells (%): 20%
  Population Normal (%): 84% and 83%
  Population Pyknosed Nuclei (%): 22% and 19%
  Population Tubulin-Different-Phenotype (%): 59% and 65%
  Total Cell Count: 316 and 304
[3]
  Population Apoptotic (%): 36% and 41%
  Population Fragmented Nuclei (%): 8%
  Population Healthy Nuclei (%): 79% and 75%
  Population Hoechst High Intensity Objects (%): 4% and 7%
  Population Membrane Permeable-Phenotype (%): 0%
  Population Mitochondria Different-Phenotype (%): 50% and 70%
  Population Mitotic Cells (%): 63% and 58%
  Population Normal (%): 95% and 92%
  Population Pyknosed Nuclei (%): 11% and 16%
  Population Tubulin-Different-Phenotype (%): 41% and 44%
  Total Cell Count: 508 and 356
[4]
  Population Apoptotic (%): 75% and 69%
  Population Fragmented Nuclei (%): 5% and 7%
  Population Healthy Nuclei (%): 70% and 73%
  Population Hoechst High Intensity Objects (%): 21% and 20%
  Population Membrane Permeable-Phenotype (%): 0%
  Population Mitochondria Different-Phenotype (%): 98% and 97%
  Population Mitotic Cells (%): 24% and 30%
  Population Normal (%): 78% and 79%
  Population Pyknosed Nuclei (%): 23% and 18%
  Population Tubulin-Different-Phenotype (%): 53% and 48%
  Total Cell Count: 303 and 315
[5]
  Population Apoptotic (%): 32% and 45%
  Population Fragmented Nuclei (%): 10%
  Population Healthy Nuclei (%): 78% and 76%
  Population Hoechst High Intensity Objects (%): 4% and 6%
  Population Membrane Permeable-Phenotype (%): 0%
  Population Mitochondria Different-Phenotype (%): 39% and 59%
  Population Mitotic Cells (%): 67% and 54%
  Population Normal (%): 95% and 93%
  Population Pyknosed Nuclei (%): 10% and 13%
  Population Tubulin-Different-Phenotype (%): 27% and 31%
  Total Cell Count: 747 and 471
[6]
  Population Apoptotic (%): 76% and 56%
  Population Fragmented Nuclei (%): 11% and 13%
  Population Healthy Nuclei (%): 73%
  Population Hoechst High Intensity Objects (%): 28% and 18%
  Population Membrane Permeable-Phenotype (%): 0%
  Population Mitochondria Different-Phenotype (%): 97% and 93%
  Population Mitotic Cells (%): 23% and 43%
  Population Normal (%): 71% and 81%
  Population Pyknosed Nuclei (%): 14% and 13%
  Population Tubulin-Different-Phenotype (%): 67% and 56%
  Total Cell Count: 365 and 385
